Experimental data as given in ChEMBL document CHEMBL1142267, “Optimization of alpha-ketooxazole inhibitors of fatty acid amide hydrolase” (J Med Chem, 2008).
pIC50, pKi: −log10 of the molar value.

Assays:
[1] = Selectivity for rat recombinant FAAH over KIAA1363
[2] = molecular target: T1, Fatty-acid amide hydrolase 1 (Homo sapiens, UniProt O00519); assay: Inhibition of human recombinant FAAH expressed COS7 cells; assay type: cell-based, COS-7
T1 sequence (O00519 whole entry): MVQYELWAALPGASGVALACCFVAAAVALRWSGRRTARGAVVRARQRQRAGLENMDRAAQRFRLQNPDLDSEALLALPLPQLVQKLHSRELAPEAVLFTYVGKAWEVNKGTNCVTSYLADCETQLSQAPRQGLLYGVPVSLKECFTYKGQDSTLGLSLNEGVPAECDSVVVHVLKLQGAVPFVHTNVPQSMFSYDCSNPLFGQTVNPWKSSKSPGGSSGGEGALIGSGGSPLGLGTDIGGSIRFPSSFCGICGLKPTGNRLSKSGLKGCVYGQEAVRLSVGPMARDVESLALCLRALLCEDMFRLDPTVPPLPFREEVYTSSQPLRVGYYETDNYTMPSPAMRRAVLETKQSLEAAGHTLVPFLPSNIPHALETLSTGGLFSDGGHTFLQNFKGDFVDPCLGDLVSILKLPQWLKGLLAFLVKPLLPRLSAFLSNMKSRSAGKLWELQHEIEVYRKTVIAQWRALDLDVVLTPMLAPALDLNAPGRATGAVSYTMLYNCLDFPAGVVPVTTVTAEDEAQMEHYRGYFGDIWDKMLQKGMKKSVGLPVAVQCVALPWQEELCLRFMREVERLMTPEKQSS
Method in brief: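 Enzyme source was solubilized membrane lysate of COS-7 cells transiently transfected with full-length human FAAH cDNA. Substrate 10 µM 14C-oleamide in pH 9.0 Tris/EDTA/glycerol/Triton X-100/Hepes buffer at room temperature, with three inhibitor concentrations. Reactions quenched in 0.1 N HCl at three time points, then EtOAc extraction and TLC of oleamide versus oleic acid. Ki from Dixon plot.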

[3] = molecular target: T2, Fatty-acid amide hydrolase 1 (Rattus norvegicus, UniProt P97612); assay: Inhibition of rat recombinant FAAH expressed in Escherichia coli
T2 sequence (P97612 whole entry): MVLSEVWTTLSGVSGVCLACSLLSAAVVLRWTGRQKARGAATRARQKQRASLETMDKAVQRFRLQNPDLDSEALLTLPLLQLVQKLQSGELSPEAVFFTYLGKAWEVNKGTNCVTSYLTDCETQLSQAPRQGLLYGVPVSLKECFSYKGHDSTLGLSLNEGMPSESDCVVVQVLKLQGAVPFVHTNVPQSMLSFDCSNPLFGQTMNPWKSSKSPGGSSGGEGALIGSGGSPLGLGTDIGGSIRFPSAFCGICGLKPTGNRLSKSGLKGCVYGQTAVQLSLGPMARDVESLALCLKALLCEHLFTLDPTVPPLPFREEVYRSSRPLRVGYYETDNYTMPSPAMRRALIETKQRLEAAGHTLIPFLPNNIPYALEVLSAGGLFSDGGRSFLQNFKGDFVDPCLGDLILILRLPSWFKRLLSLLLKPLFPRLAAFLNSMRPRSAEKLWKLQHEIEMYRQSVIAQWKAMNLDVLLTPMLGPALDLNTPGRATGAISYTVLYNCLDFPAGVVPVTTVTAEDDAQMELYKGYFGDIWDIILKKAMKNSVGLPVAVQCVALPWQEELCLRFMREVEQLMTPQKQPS

[4] = molecular target: T3, Liver carboxylesterase 1 (Homo sapiens, UniProt P23141)
T3 sequence (P23141 whole entry): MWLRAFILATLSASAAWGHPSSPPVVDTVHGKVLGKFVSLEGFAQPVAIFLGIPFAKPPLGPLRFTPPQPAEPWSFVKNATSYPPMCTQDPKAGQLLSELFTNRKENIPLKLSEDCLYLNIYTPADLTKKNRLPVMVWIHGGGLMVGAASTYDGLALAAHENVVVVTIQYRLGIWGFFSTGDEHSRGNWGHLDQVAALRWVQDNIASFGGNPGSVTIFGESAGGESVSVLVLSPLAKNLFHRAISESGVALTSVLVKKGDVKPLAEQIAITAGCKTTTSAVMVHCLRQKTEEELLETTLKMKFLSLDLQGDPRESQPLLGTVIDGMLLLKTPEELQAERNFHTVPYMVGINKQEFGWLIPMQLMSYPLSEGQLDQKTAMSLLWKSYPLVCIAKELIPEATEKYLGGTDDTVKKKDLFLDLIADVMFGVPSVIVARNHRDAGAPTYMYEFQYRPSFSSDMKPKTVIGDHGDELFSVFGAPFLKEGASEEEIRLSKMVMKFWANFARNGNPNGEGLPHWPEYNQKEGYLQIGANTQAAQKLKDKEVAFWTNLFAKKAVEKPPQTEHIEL

[5] = Selectivity for rat recombinant FAAH over TGH
[6] = molecular target: T4, Neutral cholesterol ester hydrolase 1 (Homo sapiens, UniProt Q6PIU2); assay: Inhibition of KIAA1363
T4 sequence (Q6PIU2 whole entry): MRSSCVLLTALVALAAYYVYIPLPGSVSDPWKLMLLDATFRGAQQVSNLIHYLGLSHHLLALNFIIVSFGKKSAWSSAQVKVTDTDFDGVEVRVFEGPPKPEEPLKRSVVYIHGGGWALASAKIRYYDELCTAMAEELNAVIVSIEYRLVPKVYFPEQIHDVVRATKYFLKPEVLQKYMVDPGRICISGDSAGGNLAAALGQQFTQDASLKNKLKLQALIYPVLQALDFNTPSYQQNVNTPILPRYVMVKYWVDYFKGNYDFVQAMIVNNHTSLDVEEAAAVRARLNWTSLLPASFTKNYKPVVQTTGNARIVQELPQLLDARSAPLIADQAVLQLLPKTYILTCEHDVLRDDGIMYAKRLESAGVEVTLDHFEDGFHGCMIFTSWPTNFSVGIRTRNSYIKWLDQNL

[7] = Selectivity for TGH over rat recombinant FAAH
[8] = molecular target: T1, Fatty-acid amide hydrolase 1

Structure (SMILES) | Ratio IC50 [1] | Selectivity ratio [1] | pKi [2] | pIC50 [3] | pKi [3] | pIC50 [4] | Ratio IC50 [5] | pIC50 [6] | Selectivity ratio [7] | pKi [8]
O=C(CCc1ccc(-c2ccccc2)cc1)c1ncco1 | > 550 | – | – | 6.74 | 7.80 | 8.35 | 0.025 | < 4.00 | 1 | –
N#Cc1cnc(C(=O)CCc2ccc(Oc3ccccc3)cc2)o1 | 4000 | > 1000 | 9.07 | 8.30 | 9.10 | 7.80 | 3 | 4.70 | – | –
CCCCCCCC/C=C\CCCCCCCC(=O)c1ncco1 | – | – | – | – | – | – | – | – | – | 7.00
O=C(CCc1ccc(Oc2ccccc2)cc1)c1ncco1 | > 200 | – | – | 6.30 | 7.11 | 7.52 | 0.06 | < 4.00 | 1 | –
O=C(CCc1ccc(COc2ccccc2)cc1)c1ncco1 | > 370 | – | – | 6.57 | 7.60 | 6.57 | 1 | < 4.00 | 1 | –

Continued by rising pKi [3], values first:

Ratio IC50 [1] | Selectivity ratio [1] | pKi [2] | pIC50 [3] | pKi [3] | pIC50 [4] | Ratio IC50 [5] | pIC50 [6] | Selectivity ratio [7] | pKi [8] | Structure (SMILES)
– | – | 9.00 | – | 8.70 | – | – | – | – | – | O=C(CCc1ccc(Oc2ccccc2)cc1)c1ncc(C(F)(F)F)o1
– | – | 9.17 | – | 9.10 | – | – | – | – | – | O=C(CCc1ccc(COc2ccccc2)cc1)c1ncc(C(F)(F)F)o1
9500 | > 1000 | 9.29 | 8.70 | 9.30 | 7.00 | 50 | 4.72 | – | – | N#Cc1cnc(C(=O)CCc2ccc(COc3ccccc3)cc2)o1
